Measurements pooled from the literature.
Protocols differ between the studies behind these lines.
Target: Serine/threonine-protein kinase PAK 4 (PAK4, Homo sapiens, UniProt O96013)

| SMILES | effect on | action | method | concentration | notes | quantity | result |
| --- | --- | --- | --- | --- | --- | --- | --- |
| COc1ccc2[nH]c3c4[nH]c5ccc(OC)cc5c4c4c(c3c2c1)C(=O)NC4=O | binding | – | – | 1 µM | – | remaining binding | 90% |
| C1=C/COCc2cc(ccc2OCCN2CCCC2)Nc2nccc(n2)-c2cccc(c2)COC/1 | binding | – | – | 0.1 µM | – | remaining binding | 94% |
| COc1ccc2oc(-c3ccc4nc(N)oc4c3)c/c(=N\c3ccccc3NC(=O)CCN)c2c1 | binding | – | – | 1 µM | – | remaining binding | 104% |
| CC(C)S(=O)(=O)c1ccc2nccc(Nc3ccc4sc(C5CCCC5)nc4c3)c2c1 | enzyme activity | inhibitor | – | 1 µM | – | activity vs control | 104% |
| C[C@H]1CC[C@H](n2c3cnccc3c3cnc(Nc4ccc5c(n4)CCN(C(=O)CO)C5)nc32)CC1 | cell-free assay | – | – | 1 µM | – | remaining signal | 92% |
| CC#CC(=O)N1CCC[C@H]1c1nc(-c2ccc(C(=O)Nc3ccccn3)cc2)c2c(N)nccn12 | enzyme activity | inhibitor | – | 1 µM | – | inhibition | 0% |
| CCCCC(=O)Nc1ccc(-c2ccc3ncn(CCC)c(=O)c3c2)cn1 | binding | – | competition with immobilised ligand | 0.5 µM | – | remaining binding | 98% |
| C=CC(=O)N1CCC[C@@H](n2nc(-c3ccc(Oc4ccccc4)cc3)c3c(N)ncnc32)C1 | enzyme activity | inhibitor | – | 1 µM | – | inhibition | 6% |
| N#Cc1ccc(NC(=O)Nc2ccccc2)cc1 | cell-free assay | – | competition with immobilised ligand | 25 µM | – | remaining binding | 85% |
| Cc1cc(O)c(-c2ccc([C@@H](C)CN(C)C)cc2)c2c1[nH]c(=O)c1sccc12 | cell-free assay | inhibitor | – | 0.1 µM | lysate | inhibition | -7.15% |
